Data taken from ChEMBL document CHEMBL1821664, “Sulfonamides as a new scaffold for hypoxia inducible factor pathway inhibitors” (Bioorg Med Chem Lett, 2011).
Calls of active or inactive are those of the source. No cut-off for these calls is given here.

What was measured:
[1] = target: T1, Hypoxia inducible factors; HIF-1-alpha, HIF-2-alpha (Homo sapiens, UniProt Q16665+Q99814); experiment: Inhibition of hypoxia-induced HIF1 activation in human LN229 cells expressing VEGF reporter gene assessed as VEGF expression at 10 uM after 24 hrs incubation under hypoxia condition by luciferase reporter assay; format: cell-based
Method in brief: (§1)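 LN229 cells stably carrying a VEGF promoter-luciferase construct, pre-treated 1 h in normoxia with compound at 10 µM final, then 24 h in normoxia or hypoxia; luciferase measured in cell extracts; triplicate means ± SD.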

[2] = target: T1, Hypoxia inducible factors; HIF-1-alpha, HIF-2-alpha; experiment: Inhibition of hypoxia-induced HIF1 activation in human LN229 cells expressing HRE-AP reporter gene at 2.5 uM preincubated for 1 hr under normoxia condition followed by 24 hrs incubation under hypoxia condition by HRE-luciferase reporter assay relative to control; values are per cent of control
[3] = target: T1, Hypoxia inducible factors; HIF-1-alpha, HIF-2-alpha; experiment: Inhibition of hypoxia-induced HIF1 activation in human LN229 cells expressing HRE-AP reporter gene at 10 uM preincubated for 1 hr under normoxia condition followed by 24 hrs incubation under hypoxia condition by HRE-luciferase reporter assay relative to control; values are per cent of control
[4] = target: T1, Hypoxia inducible factors; HIF-1-alpha, HIF-2-alpha; experiment: Inhibition of hypoxia-induced HIF1 activation in human LN229 cells expressing HRE-AP reporter gene at 5 uM preincubated for 1 hr under normoxia condition followed by 24 hrs incubation under hypoxia condition by HRE-luciferase reporter assay relative to control; values are per cent of control
[5] = target: T1, Hypoxia inducible factors; HIF-1-alpha, HIF-2-alpha; experiment: Inhibition of hypoxia-induced HIF1 activation in human LN229 cells expressing HRE-AP reporter gene preincubated for 1 hr under normoxia condition followed by 24 hrs incubation under hypoxia condition by HRE-luciferase reporter assay; format: cell-based
Method in brief: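 HRE-luciferase dose-response: cells pre-treated 1 h, then 24 h hypoxia; luciferase measured in cell extracts; each compound run 5–21 times on separate days, in triplicate. IC50 obtained from a four-parameter logistic fit using a nonlinear mixed-effects model.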

[6] = target: T1, Hypoxia inducible factors; HIF-1-alpha, HIF-2-alpha; experiment: (§2) Inhibition of hypoxia-induced HIF1 activation in human LN229 cells expressing VEGF reporter gene assessed as VEGF expression at 10 uM preincubated for 1 hr under normoxia condition followed by 24 hrs incubation under hypoxia condition by luciferase reporter assay; format: cell-based; method in brief: as §1
[7] = target: T1, Hypoxia inducible factors; HIF-1-alpha, HIF-2-alpha; experiment: Inhibition of HIF1alpha expression in human LN229 cells assessed as reduction of HIF-1alpha accumulation at 100 nM preincubated for 1 hr under normoxia condition followed by 24 hrs incubation under hypoxia condition by Western blotting; format: functional, cell-based; conditions: LN-229
[8] = target: T1, Hypoxia inducible factors; HIF-1-alpha, HIF-2-alpha; experiment: Inhibition of HIF1alpha expression in human LN229 cells assessed as reduction of HIF-1alpha accumulation at <10 uM preincubated for 1 hr under normoxia condition followed by 24 hrs incubation under hypoxia condition by Western blotting; format: functional, cell-based; conditions: LN-229
[9] = target: T1, Hypoxia inducible factors; HIF-1-alpha, HIF-2-alpha; experiment: as §2, with “HRE-AP” for “VEGF”, “HRE remaining activity” for “VEGF expression”, “alkaline phosphatase” for “luciferase”, “assay relative to control” for “assay”; format: cell-based
Method in brief: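 LN229-HRE-AP cells pre-treated 1 h with compound or vehicle (1% DMSO), then 24 h in 1% O2 hypoxia incubator; cells lysed and alkaline phosphatase activity measured. Hits were compounds reducing hypoxic AP induction >50%; single assay.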

[10] = target: T1, Hypoxia inducible factors; HIF-1-alpha, HIF-2-alpha; experiment: Inhibition of HIF1alpha expression in human LN229 cells assessed as reduction of HIF-1alpha accumulation at 20 uM preincubated for 1 hr under normoxia condition followed by 24 hrs incubation under hypoxia condition by Western blotting; format: functional, cell-based; conditions: LN-229
Method in brief: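 LN229 glioma cells were pre-treated for 1 h with compound at 20 µM final, then incubated under normoxia or hypoxia for 24 h. HIF-1α accumulation was read by Western blot, with HIF-1α and actin immunoblotted.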

With CC(C)CN(Cc1ccc2c(c1)C=CC(C)(C)O2)S(=O)(=O)c1cccc2ccccc12 the inhibition [1] was “inactive”, the residual activity [2] was 6% and the residual activity [3] was 4%. For the same compound, the residual activity [4] was 4%, the IC50 [5] was 656 nM and the inhibition [6] was “Active”.

COc1ccc(S(=O)(=O)N(Cc2ccc3c(c2)C=CC(C)(C)O3)CC(C)C)cc1OC was tested, and the inhibition [1] was “inactive”, the residual activity [2] was 21% and the residual activity [3] was 1%. The residual activity [4] was 6%, the IC50 [5] was 672 nM and the inhibition [6] was “Active”.

In the case of CC(C)CN(Cc1ccc2c(c1)C=CC(C)(C)O2)S(=O)(=O)c1cc(Cl)ccc1Cl, the inhibition [1] is reported as “inactive”, the residual activity [2] is reported as 23% and the residual activity [3] is reported as 1%. For the same compound, the residual activity [4] was 5%, the IC50 [5] was 731 nM and the inhibition [6] was “Active”.

In the case of CC(C)C[C@H](NC(=O)[C@H](Cc1ccccc1)NC(=O)c1cnccn1)B(O)O, the inhibition [7] is reported as “Active”.

CC(C)CN(Cc1ccc2c(c1)C=CC(C)(C)O2)S(=O)(=O)c1ccc([N+](=O)[O-])cc1 was tested, and the inhibition [1] was “inactive”, the residual activity [2] was 13% and the residual activity [3] was 1%. For the same compound, the residual activity [4] was 3%, the IC50 [5] was 532 nM and the inhibition [6] was “Active”.

With COc1ccc(S(=O)(=O)N(Cc2ccc3c(c2)C=CC(C)(C)O3)c2ccccc2)cc1OC the inhibition [1] was “inactive”, the inhibition [8] was “inactive” and the residual activity [2] was 18%. For the same compound, the Activity [9] was 28.9%, the residual activity [3] was 1% and the residual activity [4] was 2%. For the same compound, the IC50 [5] was 593 nM, the inhibition [10] was “Active” and the inhibition [6] was “Active”.

For COc1ccc(S(=O)(=O)N(Cc2ccc3c(c2)C=CC(C)(C)O3)C2CCCCC2)c(OC)c1, the inhibition [1] was “inactive”, the residual activity [2] was 24% and the residual activity [3] was 1%. For the same compound, the residual activity [4] was 5%, the IC50 [5] was 1270 nM and the inhibition [6] was “Active”.

In the case of CC1(C)C=Cc2cc(CN(Cc3ccccc3)S(=O)(=O)c3ccc(Br)cc3OC(F)(F)F)ccc2O1, the inhibition [1] is reported as “inactive”, the residual activity [2] is reported as 15% and the residual activity [3] is reported as 1%. For the same compound, the residual activity [4] was 2%, the IC50 [5] was 508 nM and the inhibition [6] was “Active”.
